Where “and” joins values, the source holds several entries; their conditions need not be identical. Equal values may be shown once.
Columns and labels:
P388 [1] = assay: (§1) Antitumor activity in P-388 lymphocytic leukemia system at 200 mg/kg dose levels per injection.; assay type: functional, Mus musculus
How it was run: (§2)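 P-388 leukemia in animals, Q01D×09 schedule: dose given daily for 9 days, in mg/kg per injection. Read-outs are survivors on day 4 (live/total animals), body-weight difference test minus control (g), and % T/C (median lifetime of treated ÷ median lifetime of controls × 100). Some compounds were tested in independent runs at different times.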

P388 [2] = assay: Compound was tested for antitumor activity in P-388 lymphocytic leukemia system at 200 mg/kg dose levels per injection; assay type: functional, Mus musculus
How it was run: (§3)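 P-388 leukemia in vivo, dosed Q01D×09 (one injection daily for 9 days, mg/kg per injection). Activity is %T/C, the median lifetime of treated animals divided by that of controls, ×100. Live animals on day 4 were counted against the total (survivors day 4). Repeat tests were done independently at different times.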

P388 [3] = assay: (§4) Antitumor activity in P-388 lymphocytic leukemia system at 50 mg/kg dose levels per injection.; assay type: functional, Mus musculus; how it was run: as §2
P388 [4] = assay: Compound was tested for antitumor activity in P-388 lymphocytic leukemia system at 400 mg/kg dose levels per injection; 6/6; assay type: functional, Mus musculus; how it was run: as §2
P388 [5] = assay: as §4; assay type: functional, Mus musculus; how it was run: as §3; remark: listed apart in the source
P388 [6] = assay: Compound was tested for antitumor activity in P-388 lymphocytic leukemia system at 400 mg/kg dose levels per injection; assay type: functional, Mus musculus; how it was run: as §3
P388 [7] = assay: Compound was tested for antitumor activity in P-388 lymphocytic leukemia system. at 400 mg/kg dose levels per injection; assay type: functional, Mus musculus; how it was run: as §3
P388 [8] = assay: as §1; assay type: functional, Mus musculus; how it was run: as §3; remark: listed apart in the source
P388 [9] = assay: (§5) Antitumor activity in P-388 lymphocytic leukemia system at 100 mg/kg dose levels per injection.; assay type: functional, Mus musculus; how it was run: as §3
P388 [10] = assay: as §5; assay type: functional, Mus musculus; how it was run: as §2; remark: listed apart in the source
[11] = Solubility was determined; INS= less than 0.1; assay type: physicochemical
P388 [12] = assay: Compound was tested for antitumor activity in P-388 lymphocytic leukemia system at 100 mg/kg dose levels per injection; 5/6; assay type: functional, Mus musculus; how it was run: as §2
P388 [13] = assay: Antitumor activity in P-388 lymphocytic leukemia system at 25 mg/kg dose levels per injection; assay type: functional, Mus musculus; how it was run: as §3
P388 [14] = assay: Compound was tested for antitumor activity in P-388 lymphocytic leukemia system at 25 mg/kg dose levels per injection; assay type: functional, Mus musculus; how it was run: as §3
P388 [15] = assay: Compound was tested for antitumor activity in P-388 lymphocytic leukemia system at 200 mg/kg dose levels per injection; 5/6; assay type: functional, Mus musculus; how it was run: as §2
P388 [16] = assay: Compound was tested for antitumor activity in P-388 lymphocytic leukemia system at 25 mg/kg dose levels per injection; 6/6; assay type: functional, Mus musculus; how it was run: as §2
P388 [17] = assay: Compound was tested for antitumor activity in P-388 lymphocytic leukemia system at 166.7 mg/kg dose levels per injection; Toxic; assay type: functional, organism-based; set-up: dose 166.7 mg/kg; conditions: Mus musculus; how it was run: as §3
P388 [18] = assay: Compound was tested for antitumor activity in P-388 lymphocytic leukemia system. at 200 mg/kg dose levels per injection; Toxic; assay type: functional, organism-based; set-up: dose 200 mg/kg; conditions: Mus musculus; how it was run: as §3
P388 [19] = assay: Compound was tested for antitumor activity in P-388 lymphocytic leukemia system at 200 mg/kg dose levels per injection.; assay type: functional, organism-based; set-up: dose 200 mg/kg; conditions: Mus musculus; how it was run: as §3
P388 [20] = assay: Compound was tested for antitumor activity in P-388 lymphocytic leukemia system and the difference in body weight was calculated at 400 mg/kg dose levels per injection; assay type: functional, Mus musculus
P388 [21] = assay: Compound was tested for antitumor activity in P-388 lymphocytic leukemia system at 200 mg/kg dose levels per injection;6/6; assay type: functional, Mus musculus; how it was run: as §2
P388 [22] = assay: Antitumor activity in P-388 lymphocytic leukemia system and the difference in body weight was calculated at 50 mg/kg dose levels per injection.; assay type: functional, Mus musculus
P388 [23] = assay: Antitumor activity in P-388 lymphocytic leukemia system and the difference in body weight calculated at 100 mg/kg dose levels per injection.; assay type: functional, Mus musculus
P388 [24] = assay: Antitumor activity in P-388 lymphocytic leukemia system and the difference in body weight was calculated at 200 mg/kg dose levels per injection.; assay type: functional, Mus musculus; conditions: 200 mg/kg
P388 [25] = assay: Compound was tested for antitumor activity in P-388 lymphocytic leukemia system at 200 mg/kg dose levels per injection; 0/6; assay type: functional, Mus musculus; how it was run: as §2
P388 [26] = assay: Antitumor activity in P-388 lymphocytic leukemia system at 25 mg/kg dose levels per injection.; assay type: functional, Mus musculus; how it was run: as §2

Structure (SMILES)	Survivors at day 4 (P388 [1])	Weight difference (P388 [2]) [g]	Survivors at day 4 (P388 [3])	Survivors at day 4 (P388 [4])	T/C (P388 [5]) [%]	T/C (P388 [8]) [%]	T/C (P388 [9]) [%]	Survivors at day 4 (P388 [10])	Solubility [11]	T/C (P388 [5]; 50 mg/kg)	T/C (P388 [9]; 100 mg/kg)	other results
CC1=CC2(C)C3C(=O)NC(=O)C3C1C1(C)C3C(=O)NC(=O)C3C21 (centres undefined)	6	-1.8	6	6	108	97	109	6	Insoluble	–	–	Weight difference (P388 [5]): -0.9 g; Weight difference (P388 [6]): -5.3 g; T/C (P388 [7]): 101%; Weight difference (P388 [9]): -1.5 g
O=C1NC(=O)C2C3C=CC(C12)C1C(=O)NC(=O)C31 (centres undefined)	–	-4.3	6	–	100	92	97	–	Insoluble	–	–	Survivors at day 4 (P388 [12]): 5; T/C (P388 [13]): 105%; Weight difference (P388 [14]): -0.7 g; Weight difference (P388 [5]): -1.1 g; Survivors at day 4 (P388 [15]): 5; Weight difference (P388 [9]): -2.4 g; Survivors at day 4 (P388 [16]): 6
CN1CCN(CN2C(=O)C3C4C=CC(C3C2=O)C2C3C(=O)N(CN5CCN(C)CC5)C(=O)C3C42)CC1 (centres undefined)	–	–	–	–	–	–	–	–	–	–	–	T/C (P388 [17]): Toxic; T/C (P388 [18]): Toxic
CCOC(=O)N1C(=O)C2C3CCC(C2C1=O)C1C2C(=O)N(C(=O)OCC)C(=O)C2C31 (centres undefined)	6	–	6	–	–	222	–	6	Insoluble	127% and 115%	157% and 142%	Weight difference (P388 [2]; 200 mg/kg): -4 g and -5.2 g; T/C (P388 [13]; 25 mg/kg): 111% and 104%; T/C (P388 [19]): Toxic; Weight difference (P388 [14]; 25 mg/kg): -0.5 g and -0.7 g; Weight difference (P388 [5]; 50 mg/kg): -0.3 g and -0.4 g; Survivors at day 4 (P388 [15]): 5; Weight difference (P388 [9]; 100 mg/kg): -1.2 g and -2.2 g; Survivors at day 4 (P388 [16]): 6
COC1=CC2C3C(=O)NC(=O)C3C1C1C3C(=O)NC(=O)C3C21 (centres undefined)	6	–	6	6	99	–	101	6	Insoluble	–	–	Weight difference (P388 [20]): -2 g; Survivors at day 4 (P388 [21]): 6; T/C (P388 [7]): 98%; Weight difference (P388 [22]): 0 g; T/C (P388 [8]; 200 mg/kg): 101% and 90%; Weight difference (P388 [23]): -0.3 g; Weight difference (P388 [24]): -0.3 g and -0.4 g
CCOC(=O)N1C(=O)C2C3C=CC(C2C1=O)C1C2C(=O)N(C(=O)OCC)C(=O)C2C31 (centres undefined)	6	-6.5	6	–	–	–	–	6	Insoluble	135% and 121%	152% and 145%	Survivors at day 4 (P388 [25]): 0; T/C (P388 [13]; 25 mg/kg): 124% and 116%; T/C (P388 [19]): Toxic; Weight difference (P388 [5]; 50 mg/kg): -0.6 g and -0.8 g; Survivors at day 4 (P388 [26]): 6; Weight difference (P388 [9]; 100 mg/kg): -4.6 g and -5.5 g
O=C(O)C1C2C(=O)N(CO)C(=O)C2C(C(=O)O)C2C3C(=O)N(CO)C(=O)C3C12 (centres undefined)	6	–	6	6	–	–	–	6	–	92% and 105%	120% and 107%	T/C (P388 [7]; 400 mg/kg): 129% and 131%; Weight difference (P388 [22]; 50 mg/kg): -0.9 g and -1.2 g; T/C (P388 [8]; 200 mg/kg): 114% and 120%

Source: ChEMBL document CHEMBL1123476, “Synthesis of congeners and prodrugs of the benzene maleimide photoadduct mitindomide as potential antitumor agents. 2” (J Med Chem, 1986)
